Published values from different studies.
Protocols differ between the studies behind these lines.
Effect on: parasite growth

With `CC(C)(C)CC(C)(C)Nc1c(-c2ccc(-c3ccccc3)cc2)nc2ncccn12` the IC50 was 31.1 µM (Leishmania amazonensis; MTT; 72 h, promastigote).
The IC50 of `Oc1ccc(/C=C/c2cc(O)cc(O)c2)cc1` is reported as 14 µM (Leishmania amazonensis; imaging; 48 h, intracellular, amastigote).
`COc1ccc(Sc2ccccc2)c(OC)c1OC` gave an IC50 of 14 µM (Leishmania braziliensis; MTT; promastigote).
With `CC(C)(C)CC(C)(C)Nc1c(-c2cccnc2)nc2ncccn12` the IC50 was greater than 100 µM (Leishmania amazonensis; MTT; 72 h, promastigote).
With `C=C1CC[C@@H]2[C@](C)(CCC[C@]2(C)C(=O)O)[C@H]1CC/C(C)=C/C(=O)O` the IC50 was 28 µg/mL (Leishmania amazonensis; 72 h, promastigote).
With `CCCCCCCCCCCCCCCCOP(=O)([O-])OCC[N+](C)(C)C` the IC50 was 15.1 µM (Leishmania amazonensis; MTT; 72 h, promastigote).
For `C=C1CC[C@@H]2[C@](C)(CCC[C@@]2(C)C(=O)O)[C@H]1CCc1ccoc1`, the IC50 was 35 µg/mL (Leishmania amazonensis; 72 h, promastigote).
`COc1ccc([S+]([O-])c2ccc(OC)c(OC)c2OC)cc1` (stereo not drawn) gave an IC50 of 15.2 µM (Leishmania braziliensis; MTT; 24 h, promastigote).
With `C=C1CC[C@@H]2C(C)(C)CCC[C@@]2(C)[C@@H]1CC/C(C)=C/C(=O)OC` the IC50 was 6 µg/mL (Leishmania amazonensis; 72 h, promastigote).
`N=C(N)c1ccc(OCCCCCOc2ccc(C(=N)N)cc2)cc1` has an IC50 of 3.4 µM (Leishmania amazonensis; imaging; 48 h, intracellular, amastigote).
For `COc1ccc(Sc2ccc(OC)c(OC)c2OC)cc1`, the IC50 was 28 µM (Leishmania braziliensis; MTT; 24 h, promastigote).
`CC(C)(C)CC(C)(C)Nc1c(-c2ccccc2)nc2ncccn12` has an IC50 of 50.3 µM (Leishmania amazonensis; MTT; 72 h, promastigote).
